Calls of active or inactive are those of the source. No cut-off for these calls is given here.
How the values were obtained:
[1] = (§1) Inhibition of recombinant Escherichia coli M1 aminopeptidase using Leu-pNA as substrate preincubated for 15 mins followed by substrate addition
Method in brief: (§2)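 Recombinant ePepN (partially purified by ion exchange) or porcine kidney cortex microsomal APN was pre-incubated 15 min at 25°C with inhibitor in DMSO (final ≤2% v/v), then 75 μM Leu-pNA (~1 KMapp) was added. Buffer was 50 mM Tris-HCl pH 8.0. A405 was read every 15 s for 3 min. Doses were double serial dilutions over 0.781–100 μM, and IC50 came from a logistic fit of residual activity (vi/v0); at least triplicate.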

Escherichia coli [2] = assay: as §1; method in brief: as §2
Escherichia coli [3] = assay: Reversible inhibition of recombinant Escherichia coli M1 aminopeptidase using Leu-pNA as substrate preincubated for 15 mins followed by substrate addition; method in brief: as §2
[4] = Cytotoxicity against mouse P3X63Ag assessed as reduction in cell viability at 50 uM after 3 hrs by MTT assay relative to control
Method in brief: (§3)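 P3X63Ag murine myeloma cells were grown in DMEM-F12 with 10% FCS at 37°C, 5% CO2. For the assay they were plated in serum-free DMEM-F12 and exposed to compounds for 3, 6 or 20 h. After a PBS wash, cells got MTT for 3 h and crystals were dissolved in DMSO. Absorbance was read at 450 nm (620 nm reference), and viability calculated as 100×At/Ac versus untreated cells.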

[5] = Cytotoxicity against mouse P3X63Ag assessed as reduction in cell viability at 50 uM after 6 hrs by MTT assay relative to control; method in brief: as §3
[6] = Inhibition of M1 aminopeptidase in porcine kidney cortex microsomes using Leu-pNA as substrate preincubated for 15 mins followed by substrate addition; set-up: species or system Sus scrofa
[7] = Selectivity index, ratio of IC50 for M1 aminopeptidase in porcine kidney cortex microsomes to IC50 for recombinant Escherichia coli M1 aminopeptidase
[8] = Haemolytic activity in human erythrocytes assessed as induction of hemolysis at 100 uM after 20 hrs relative to control; assay type: cell-based, Erythrocyte; conditions: read-out: Activity
Method in brief: (§4)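 Fresh human red blood cells were washed and resuspended in 145 mM NaCl, 10 mM Tris-HCl pH 7.4, adjusted so full lysis with Na2CO3 gives A540 ≈0.7. Cells were incubated with compounds for 3, 6 or 20 h, with untreated and 1% DMSO controls. Supernatant haemoglobin was measured after centrifugation.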

Erythrocyte [9] = assay: Haemolytic activity in human erythrocytes assessed as induction of hemolysis after 3 hrs; assay type: cell-based; method in brief: as §4
Escherichia coli [10] = assay: Growth inhibition of Escherichia coli BL21 up to 100 uM after 3 to 20 hrs by spectrophotometric analysis; assay type: functional, organism-based
Method in brief: (§5)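 E. coli BL21 was inoculated at 1% from an overnight culture into LB. Compounds were added at eight concentrations (0.781–100 μM) from DMSO serial dilutions, with DMSO and 200 μg/mL ampicillin controls; four replicates. Plates were held at 37°C and raised to 42°C at 6 h. A595 was read at 0, 3, 6 and 20 h and normalized to the DMSO control (100% growth).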

Erythrocyte [11] = assay: Haemolytic activity in human erythrocytes assessed as induction of hemolysis after 6 hrs; assay type: cell-based; method in brief: as §4
Erythrocyte [12] = assay: Haemolytic activity in human erythrocytes assessed as induction of hemolysis after 20 hrs; assay type: cell-based; method in brief: as §4
[13] = Cytotoxicity against mouse P3X63Ag assessed as reduction in cell viability at 50 uM after 20 hrs by MTT assay relative to control; method in brief: as §3
[14] = Cytotoxicity against mouse P3X63Ag assessed as reduction in cell viability after 3 hrs by MTT assay; method in brief: as §3
[15] = Cytotoxicity against mouse P3X63Ag assessed as reduction in cell viability after 6 hrs by MTT assay; method in brief: as §3
[16] = Cytotoxicity against mouse P3X63Ag assessed as reduction in cell viability after 20 hrs by MTT assay; method in brief: as §3
[17] = (§6) Inhibition of recombinant Escherichia coli M1 aminopeptidase using Leu-pNA as substrate preincubated for 45 mins followed by substrate addition; conditions: in the assay text read “15 mins” for “45 mins”
Method in brief: (§7)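 The time to reach inhibition equilibrium was tested by pre-incubating recombinant ePepN with inhibitor for 5, 10, 15, 30 or 45 min at 25°C. Residual activity was then measured on 75 μM Leu-pNA in 50 mM Tris-HCl pH 8.0, reading A405 continuously against a DMSO control.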

Escherichia coli [18] = assay: as §6; method in brief: as §7
Escherichia coli [19] = assay: Reversible inhibition of recombinant Escherichia coli M1 aminopeptidase using Leu-pNA as substrate preincubated for 45 mins followed by substrate addition; conditions: in the assay text read “15 mins” for “45 mins”; method in brief: as §7
Escherichia coli [20] = assay: Noncompetitive inhibition of recombinant Escherichia coli M1 aminopeptidase assessed as Km for substrate at 1.56 uM using Leu-pNA as substrate preincubated for 15 mins followed by substrate addition by Lineweaver-Burk double reciprocal plot analysis (reference value: 120 umol/L)
Escherichia coli [21] = assay: Noncompetitive inhibition of recombinant Escherichia coli M1 aminopeptidase assessed as Km for substrate at 6.25 uM using Leu-pNA as substrate preincubated for 15 mins followed by substrate addition by Lineweaver-Burk double reciprocal plot analysis (reference value: 120 umol/L)
Escherichia coli [22] = assay: Noncompetitive inhibition of recombinant Escherichia coli M1 aminopeptidase assessed as Km for substrate at 3.125 uM using Leu-pNA as substrate preincubated for 15 mins followed by substrate addition by Lineweaver-Burk double reciprocal plot analysis (reference value: 120 umol/L)
Escherichia coli [23] = assay: Noncompetitive inhibition of recombinant Escherichia coli M1 aminopeptidase assessed as Vmax for substrate at 1.56 uM using Leu-pNA as substrate preincubated for 15 mins followed by substrate addition by Lineweaver-Burk double reciprocal plot analysis (reference value: 125 10^-3OD/min)
Escherichia coli [24] = assay: Noncompetitive inhibition of recombinant Escherichia coli M1 aminopeptidase assessed as Vmax for substrate at 6.25 uM using Leu-pNA as substrate preincubated for 15 mins followed by substrate addition by Lineweaver-Burk double reciprocal plot analysis (reference value: 125 10^-3OD/min)
Escherichia coli [25] = assay: Noncompetitive inhibition of recombinant Escherichia coli M1 aminopeptidase assessed as Vmax for substrate at 3.125 uM using Leu-pNA as substrate preincubated for 15 mins followed by substrate addition by Lineweaver-Burk double reciprocal plot analysis (reference value: 125 10^-3OD/min)
Escherichia coli [26] = assay: Growth inhibition of Escherichia coli BL21 after 3 to 6 hrs by spectrophotometric analysis; assay type: functional, organism-based; method in brief: as §5
Escherichia coli [27] = assay: Growth inhibition of Escherichia coli BL21 after 20 hrs by spectrophotometric analysis; assay type: functional, organism-based; conditions: BL21, BL21, 20 h; method in brief: as §5

IC50 [1] [µM] | inhibition (Escherichia coli [2]) | inhibition (Escherichia coli [3]) | SMILES | other results
7.2 | Dose-dependent effect | Active | COc1ccc(C(N[C@@H](Cc2c[nH]c3ccccc23)C(=O)O)c2nnnn2Cc2ccccc2)cc1 (some centres not stated) | –
2.2 | Dose-dependent effect | Active | O=C(O)[C@H](Cc1c[nH]c2ccccc12)NC(c1ccco1)c1nnnn1C1CCCCC1 (some centres not stated) | Activity [4]: <= 60%; Activity [5]: <= 50%; IC50 [6]: 2000 µM; Ratio IC50 [7]: 909; hemolysis at 20 h, 100 µM [8]: 40%; HC20 (Erythrocyte [9]): 80 µM; growth inhibition (GI) (Escherichia coli [10]): inactive; HC20 (Erythrocyte [11]): 70 µM; HC20 (Erythrocyte [12]): 55 µM; Activity [13]: <= 50%; IC50 [14]: > 100 µM; IC50 [15]: > 100 µM; IC50 [16]: 100 µM
27 | Dose-dependent effect | Active | CC(C)[C@H](NC(c1cccnc1)c1nnnn1C1CCCCC1)C(=O)O (some centres not stated) | –
25 | Dose-dependent effect | Active | O=C(O)[C@H](Cc1c[nH]c2ccccc12)NC(c1ncc[nH]1)c1nnnn1Cc1ccccc1 (some centres not stated) | –
160 | Dose-dependent effect | Active | COc1ccc(C(N[C@H](C(=O)O)C(C)C)c2nnnn2CCCc2ccccc2)cc1 (some centres not stated) | –
630 | Dose-dependent effect | Active | COc1ccc(C(N[C@@H](Cc2c[nH]c3ccccc23)C(=O)O)c2nnnn2C2CCCCC2)cc1 (some centres not stated) | –

More lines, now with the values behind:

SMILES | IC50 [1] [µM] | inhibition (Escherichia coli [2]) | inhibition (Escherichia coli [3]) | other results
O=C(O)[C@H](Cc1ccccc1)NC(c1ccco1)c1nnnn1C1CCCCC1 (some centres not stated) | 41 | Dose-dependent effect | Active | –
CC(C)[C@H](NCc1nnnn1Cc1ccccc1)C(=O)O | 47 | Dose-dependent effect | Active | –
CC(C)[C@H](NC(c1ncc[nH]1)c1nnnn1Cc1ccccc1)C(=O)O (some centres not stated) | 71 | Dose-dependent effect | Active | –
O=C(O)[C@H](Cc1c[nH]c2ccccc12)NC(c1ccco1)c1nnnn1Cc1ccccc1 (some centres not stated) | – | – | – | IC50 [6]: 6100 µM; Ratio IC50 [7]: 23500; IC50 [17]: 0.26 µM; inhibition (Escherichia coli [18]): Dose-dependent effect; hemolysis at 20 h, 100 µM [8]: 15%; HC20 (Erythrocyte [9]): > 100 µM; growth inhibition (GI) (Escherichia coli [10]): inactive; HC20 (Erythrocyte [11]): > 100 µM; HC20 (Erythrocyte [12]): > 100 µM; IC50 [14]: > 100 µM; IC50 [15]: > 100 µM; IC50 [16]: > 100 µM; inhibition (Escherichia coli [19]): Active; Km (Escherichia coli [20]): 71.3 µM; Km (Escherichia coli [21]): 61.4 µM; Km (Escherichia coli [22]): 69.3 µM; Vmax (Escherichia coli [23]): 45.5 mOD/min; Vmax (Escherichia coli [24]): 23.3 mOD/min; Vmax (Escherichia coli [25]): 34.5 mOD/min
COc1ccc(C(N[C@@H](Cc2ccc(OCc3ccccc3)cc2)C(=O)O)c2nnnn2C2CCCCC2)cc1 (some centres not stated) | 1.4 | Dose-dependent effect | Active | Activity [4]: <= 60%; Activity [5]: <= 50%; IC50 [6]: 1580 µM; Ratio IC50 [7]: 1130; hemolysis at 20 h, 100 µM [8]: 40%; HC20 (Erythrocyte [9]): > 100 µM; HC20 (Erythrocyte [11]): 70 µM; HC20 (Erythrocyte [12]): 65 µM; Activity [13]: <= 50%; IC50 [14]: > 100 µM; IC50 [15]: 100 µM; IC50 [16]: 100 µM; IC50 (Escherichia coli [26]): < 50 µM; IC50 (Escherichia coli [27]): < 100 µM
O=C(O)[C@H](Cc1ccccc1)NC(c1ccco1)c1nnnn1Cc1ccccc1 (some centres not stated) | 17 | Dose-dependent effect | Active | –
CC(C)[C@H](NC(c1ncc[nH]1)c1nnnn1C1CCCCC1)C(=O)O (some centres not stated) | 127 | Dose-dependent effect | Active | –
O=C(O)[C@H](Cc1c[nH]c2ccccc12)NCc1nnnn1C1CCCCC1 | 110 | Dose-dependent effect | Active | –
COc1ccc(C(N[C@H](C(=O)O)C(C)C)c2nnnn2C2CCCCC2)cc1 (some centres not stated) | 90 | Dose-dependent effect | Active | –
COc1ccc(C(N[C@H](C(=O)O)C(C)C)c2nnnn2Cc2ccccc2)cc1 (some centres not stated) | > 1000 | – | – | growth inhibition (GI) (Escherichia coli [10]): inactive
CC(C)[C@H](NC(c1ncc[nH]1)c1nnnn1CCCc1ccccc1)C(=O)O (some centres not stated) | 470 | Dose-dependent effect | Active | –
CC(C)[C@H](NCc1nnnn1CCCc1ccccc1)C(=O)O | 170 | Dose-dependent effect | Active | –
O=C(O)[C@H](Cc1c[nH]c2ccccc12)NC(c1cccnc1)c1nnnn1C1CCCCC1 (some centres not stated) | 22 | Dose-dependent effect | Active | –
CC(C)C[C@H](NC(=O)[C@@H](O)[C@H](N)Cc1ccccc1)C(=O)O [UBENIMEX] | 7 | – | – | growth inhibition (GI) (Escherichia coli [10]): inactive
O=C(O)[C@H](Cc1ccc(OCc2ccccc2)cc1)NCc1nnnn1C1CCCCC1 | 44 | Dose-dependent effect | Active | –
O=C(O)[C@H](Cc1c[nH]c2ccccc12)NC(c1ncc[nH]1)c1nnnn1C1CCCCC1 (some centres not stated) | 48 | Dose-dependent effect | Active | –

Reference: ChEMBL document CHEMBL4411278, “Discovery of potent and selective inhibitors of the Escherichia coli M1-aminopeptidase via multicomponent solid-phase synthesis of tetrazole-peptidomimetics” (Eur J Med Chem, 2019)
